# From ChEMBL document CHEMBL1158046, “Photoactivated insecticidal thiophene derivatives from Xanthopappus subacaulis” (2006)
# Columns and labels:
# Aedes albopictus [1] = assay: Insecticidal activity against Asian tiger mosquito fourth-instar larvae after 24 hrs in dark; format: functional
# Procedure, shortened: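 Aedes albopictus fourth-instar larvae from a laboratory colony; samples dissolved and serially diluted in acetone, 0.4 mL added to 20 mL dechlorinated water with 30 larvae; held in the dark throughout the trial; mortality read at 24 h, three replications per concentration; LC50 (concentration causing 50% mortality) determined.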
# Aedes albopictus [2] = assay: Insecticidal activity against Asian tiger mosquito fourth-instar larvae irradiated with 2074 uW/cm'2 UV light for 1.5 hrs; format: functional; settings: light or radiation study
# Procedure, shortened: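 Aedes albopictus fourth-instar larvae from a laboratory colony; acetone-diluted samples (0.4 mL) added to 20 mL dechlorinated water with 30 larvae; 3 h dark incubation, then 1.5 h UV irradiation (300-400 nm, max 365 nm), then 24 h in darkness; mortality from three replications per concentration; LC50 (concentration causing 50% mortality) determined.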
Structure (SMILES),LC50 (Aedes albopictus [1]) [µg/mL],LC50 (Aedes albopictus [2]) [µg/mL]
C/C=C/C#CC#Cc1ccc(CO)s1,> 10,0.3
C/C=C/C#CC#Cc1ccc(C(O)CO)s1 (racemic),> 10,4.2
C/C=C/C#CC#Cc1ccc(C(COC(C)=O)OC(C)=O)s1 (racemic),> 10,0.66
C/C=C/C#CC#Cc1ccc(C(O)CCl)s1 (racemic) [XANTHOPAPPIN B],5.1,0.53
C/C=C/C#CC#Cc1ccc(C(=O)C(O)(CC(C)=O)c2ccc(C#CC#C/C=C/C)s2)s1 (racemic) [XANTHOPAPPIN C],> 10,0.95
C/C=C/C#CC#Cc1cccs1 [XANTHOPAPPIN A],> 10,0.71
